High-throughput results deposited in PubChem BioAssay by several laboratories.
Myeloid diff MLP = compounds promoting myeloid differentiation | ER-HoxA9 myeloid progenitors, lysozyme-GFP differentiation, flow cytometry | calls only at 10 µM | actives 1% (n = 360,000) | AID 624256;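 active = normalized GFP-positive differentiation at or above the plate's own cutoff, the solvent-only control mean plus 3 SD; inconclusive = no clear call, values can overlap the other calls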;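 note: cells exposed to compound for four days before flow analysis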
DAGLB inhibitor = blocks human DAGLB lipase activity. Q8NCG7. HEK293T DAGLB membrane lysate, EnzChek fluorogenic substrate. inhibition, % at 5.17 µM. actives 0.059% (n = 340,000). AID 504411; in the data active = inhibition above about 34%;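 note: 0% = enzyme with vehicle and 100% = wells lacking enzyme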
MIN6 prolif-1 = MIN6 beta-cell proliferation induction | MIN6 cells proliferation, ATPlite luminescence, 48 h; cells starved in 0.2% serum; 100% = growth in 10% serum | proliferation, % at 10 µM | actives 0.29% (n = 330,000) | AID 2380;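 active = compounds whose signal lies at least 3.5 SD above the mean of all wells on their plate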;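 note: 0% = DMSO-treated cells in low-serum medium and 100% = 10% serum control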
SENP1 inh = blocks the human SENP1 SUMO protease catalytic domain; actives 0.21% (n = 360,000); inhibition, % at 10 µM; AID 624204; Q9P0U3; recombinant SENP1 catalytic domain, CyPet-SUMO1-YPet FRET cleavage;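 active = inhibition at least 30% at 10 µM, raw YFP signal under a set limit, fluorescence ratio 0.5 to 1.5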;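 note: 0% = enzyme with DMSO and 100% = no enzyme wells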
Target sequence (Q9P0U3 419-644 limits assumed): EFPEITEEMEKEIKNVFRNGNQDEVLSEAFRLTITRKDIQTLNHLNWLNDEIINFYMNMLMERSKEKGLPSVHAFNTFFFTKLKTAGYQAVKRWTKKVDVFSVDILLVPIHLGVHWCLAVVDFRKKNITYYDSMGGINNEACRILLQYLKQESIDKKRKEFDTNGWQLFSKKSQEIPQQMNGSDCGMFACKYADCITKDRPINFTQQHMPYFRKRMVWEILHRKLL
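Assay system: hSENP1 catalytic domain, recombinant. Amount: SENP1 enzyme, 20 pM final. Schedule: 50 min reaction, RT, dark. Technique: FRET, CFP and YFP emission. Control set: no-enzyme wells low, DMSO-plus-enzyme wells high control.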
MT1-MMP act inh = blocks activation of human MT1-MMP; P50281; HT1080 RFP-PRO-GFP cells, GFP/RFP ratio fluorescence, overnight; percent of plate control window, DMSO zero; GFP/RFP ratio change, % at 20 µM; actives 0.061% (n = 360,000); AID 651647;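 active = GFP/RFP ratio change of at least 30% with cell ATP level not reduced by more than half and red fluorescence within 50% of control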
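Assay system: HT1080 cells carrying an RFP-PRO-GFP reporter | Dosing: Single dose of 20 µM compound, 1% DMSO final | Incubation: Cells overnight before dosing, compound overnight, 37 °C, 5% CO2 | Evaluation: GFP/RFP fluorescence ratio | Control set: DMSO and RFP-L50D-GFP cell wells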
NRP1-CendR mod = modulators of CendR peptide binding to human neuropilin-1 | O14786 | FAM-RPARPAR peptide binding to NRP-1, fluorescence polarization | inhibition, % at 25 µM | actives 0.85% (n = 360,000) | AID 602438;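 active = inhibition or corrected inhibition above about 18%, plus a signal ratio from 0.5 to 1.5, limit read from the data, passing the limit was not always enough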
MIN6 prolif-2 = confirmation of inducers of beta-cell replication in MIN6 cells; 920 tested, under 10 active; shares compounds with MIN6 prolif-1; proliferation increase, % at 50 µM; MIN6 beta-cell proliferation, ATPlite luminescence, 48 h; cells kept in 0.2% serum; scaled between 0.2% and 10% serum;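 active = proliferation increase above 40% at any of the four tested concentrations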
DAGLB confirm = DAGLB (human) inhibition, confirmation screen; HEK293T DAGLB membrane lysate, EnzChek fluorogenic substrate; AID 504445; actives 73% (n = 190); inhibition, % at 5.17 µM; shares compounds with DAGLB inhibitor;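 active = mean inhibition over triplicate wells above a set limit taken from the primary lipase screen, cut at about 34% in these data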;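 note: 0% = DAGLB with DMSO and 100% = wells lacking DAGLB enzyme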
Myeloid diff CP1 = promotes myeloid progenitor differentiation; shares compounds with Myeloid diff MLP; ER-HoxA9 myeloid progenitors, GFP/Mac1 double-positive flow; calls only; actives 2% (n = 2,300); AID 651706;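 active = share of green or green-and-red cells above 9 and 9% in run 1 or 4 and 3% in run 2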
GFP autofluor = compound fluorescence in myeloid differentiation counter-screen; ER-HoxA9 myeloid progenitors, no estrogen, GFP autofluorescence flow cytometry; vehicle wells 0%, positive control 100%; fluorescence response, % (test concentration not listed); actives 7.4% (n = 2,300); shares compounds with Myeloid diff MLP;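 active = over 5% cells positive for green fluorescent reporter, or over 2% positive for both it and APC stain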;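 note: range taken on the double positive population between DMSO and positive control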
An asterisk follows results filed as active; i = inactive; ? = inconclusive; / = not tested or not shown; + = active, no number. Hits are enriched below; roughly 2.4% of the tested compounds scored in any of these assays.

SMILES	Myeloid diff MLP	DAGLB inhibitor	MIN6 prolif-1	SENP1 inh	MT1-MMP act inh	NRP1-CendR mod	others
CN(CC=CCN(C)P(=S)(N1CC1)N1CC1)P(=S)(N1CC1)N1CC1	?	0	/	2	7	0
CC[N+](CC)(CC)CCCOC(=O)C(O)(c1ccccc1)C1CCCCC1 (stereo unspecified)	i	-1	-2	2	1	-1
O=S(=O)(c1cc(Cl)cc(Cl)c1)N1Cc2cc(-c3ccccc3)ccc2-n2nncc2C1	i	/	/	4	0	23*
Cc1ccc(CC(=O)N2CCN(C)CC2)cc1	i	0	-3	1	0	-2
CC(=O)c1ccc2c(c1)C1C(Cl)C(Sc3ccccc3[N+](=O)[O-])CC1C(C(=O)O)N2 (stereo unspecified)	i	36*	/	1	45*	31*	DAGLB confirm=31
N#CCCn1cc(C(=O)Nc2ccc(F)cc2)c(-c2ccc([N+](=O)[O-])cc2)n1	i	0	-1	0	7	6
C=CCn1c(O)c(C(C)=NCc2ccco2)c(=O)[nH]c1=O	i	-1	-3	0	7	1
CN1CCN(c2nc3ccccc3o2)CC1	i	2	7.3*	1	-4	-14	MIN6 prolif-2=-2
CCCCCN1C(=O)c2ccccc2[C@@]2(C(=O)OCC)Cc3cc(OC)ccc3[C@@H]12	+	/	/	-1	-13	9	Myeloid diff CP1=i;GFP autofluor=0
CN(C)C(=O)Oc1ccc([N+](=O)[O-])cc1	i	0	-1	-2	0	-6
NP(=O)(OCCCCc1ccccc1)Oc1ccccc1Cl (stereo unspecified)	i	39*	-2	2	-3	4	DAGLB confirm=40*
COc1ccc(-c2cc(=O)c3c(OC)c(OC)c(OC)cc3o2)cc1	i	-2	9.3*	2	6	-11	MIN6 prolif-2=-2
CCN1C(=O)/C(=C/c2ccc(N(CC)CC)cc2OC)C(=O)NC1=S	i	3	-5	-4	0	-117
CC(C)CCn1c(N)c(C(=O)OCC2CCCO2)c2nc3ccccc3nc21 (stereo unspecified)	+	-2	-2	-76	-32	-3
CC/C(=N\NC(=O)c1ccccc1)c1c(O)n(C2CCCCC2)c(=O)[nH]c1=O	i	10	12*	-19	-2	-8	MIN6 prolif-2=-5
COC(=O)C1=Nc2ccccc2/C1=C\c1c(O)n(C)c(=O)n(C)c1=O	i	/	10	-16	-7	-24
COc1cccc(N2C(=O)/C(=C/c3ccc(C)o3)C(=O)NC2=S)c1	i	6	-1	-12	-5	-175
C=CCn1c(O)c(C(CC)=NCc2ccco2)c(=O)[nH]c1=O	i	-2	6.2*	3	5	-3	MIN6 prolif-2=0
CN1CC=C(c2c[nH]c3ccccc23)CC1	+	2	0	-12	3	2
COc1cccc(-n2c(/C=C/c3ccccn3)nc3ccccc3c2=O)c1	i	1	8.5*	1	0	-4	MIN6 prolif-2=-6
CC(=O)Nc1ccc([As](=O)(O)c2ccc([N+](=O)[O-])cc2)cc1	i	0	0	-1	4	-4	Myeloid diff CP1=i;GFP autofluor=0
CC(=O)C1CCC2C3CCC4CC(O)CCC4(C)C3C(=O)CC12C (stereo unspecified)	i	-1	/	0	-3	12
CC1CCCN(c2ccc(C(=O)N3CCC4(CC3)OCCO4)cc2[N+](=O)[O-])C1 (stereo unspecified)	i	4	-1	-1	-9	9
CCOC(=O)[C@]12Cc3ccccc3[C@H]1N(CCC(=O)OC)C(=O)c1ccccc12	+	/	/	2	-4	-3	Myeloid diff CP1=i;GFP autofluor=0
COc1ccc(C(=O)CC(c2ccc3c(c2)OCO3)c2c(O)c3ccccc3oc2=O)cc1OC (stereo unspecified)	i	-4	/	-11	3	-2
SMILES	Myeloid diff MLP	DAGLB inhibitor	MIN6 prolif-1	SENP1 inh	MT1-MMP act inh	NRP1-CendR mod	others
CCCCn1c(O)c(C(C)=NCc2cc(OC)cc(OC)c2)c(=O)[nH]c1=O	+	6	0	-1	3	-12
NS(=O)(=O)c1ccc(N=Cc2c(O)n(-c3ccccc3)c(=O)[nH]c2=O)cc1	i	/	8.2*	0	-3	-13	MIN6 prolif-2=3
C[CH2][Hg][S]c1ccccc1C(=O)O	+	-1	-8	0	9	-1
Cc1ccc2[nH]c3c(c2c1)CN(C(=O)CN1C[C@H]2C[C@@H](C1)c1cccc(=O)n1C2)CC3	i	-1	-3	-20	-9	-32
O=c1[nH]c(=S)[nH]c(O)c1/C=C1/C=c2ccccc2=N1	+	1	/	-3	0	-11	Myeloid diff CP1=i;GFP autofluor=16*
O=C(Cc1cc(=O)oc2cc(O)ccc12)NN=Cc1ccc(N(CCCl)CCCl)cc1	i	8	/	-70	-4	-18	Myeloid diff CP1=i;GFP autofluor=0
COc1cc(/C=C/C(=O)c2c(O)n(CCc3ccccc3)c(=O)[nH]c2=O)ccc1O	+	10	0	19	-26	-126
CCN(C(=O)CN1CC=C(c2ccccc2)CC1)c1c(N)n(Cc2ccccc2)c(=O)[nH]c1=O	i	2	0	-19	-4	-8
S=C1NCCN1	i	4	2	2	-1	-6
O=C(O)C1CN2CCC1CC2 (stereo unspecified)	i	-1	0	3	-2	-17
CCOC(=O)C1CCCN(c2ccc([N+](=O)[O-])c3nonc23)C1 (stereo unspecified)	+	-110	/	83	-37	132	Myeloid diff CP1=i;GFP autofluor=58*
CC(=O)c1ccc(OC(NC(=O)c2ccco2)C(Cl)(Cl)Cl)cc1 (stereo unspecified)	+	6	7.2*	-1	2	-10	MIN6 prolif-2=-1;Myeloid diff CP1=i;GFP autofluor=0
